≈ marks a conversion by molar mass, not a printed value. Calls of active or inactive are those of the source. No cut-off for these calls is given here.
Columns and labels:
[1] = tested on: Mycobacterium tuberculosis; experiment: Antitubercular activity against Mycobacterium tuberculosis H37Ra after 5 days by microplate alamar blue assay; format: functional; conditions: 120 h
Procedure, shortened: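 Microplate Alamar Blue assay on M. tuberculosis H37Ra. A log-phase culture was diluted to a final OD550 nm of 0.05 in Sauton's medium. Test compounds in DMSO were dispensed into 96-well plates, with two-fold dilutions in the initial screen.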

[2] = tested on: Mycobacterium tuberculosis; experiment: Antitubercular activity against Mycobacterium tuberculosis H37Rv after 24 hrs by agar microdilution method; format: functional
Procedure, shortened: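 Agar microdilution on M. tuberculosis H37Rv. Two-fold compound dilutions were made in 7H10 agar with OADC. Inoculum came from L–J medium, harvested in 0.85% saline with 0.05% Tween-80. Slants were held 24 h at 37 °C, then streaked with 5×10^4 bacilli per tube and incubated at 37 °C for 30 days. MIC was the concentration giving complete colony inhibition versus medium-only control.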

Candida albicans = experiment: Antimicrobial activity against Candida albicans ATCC 1405B after 48 hrs by standard microbroth dilution technique; format: functional
Cryptococcus neoformans = experiment: Antimicrobial activity against Cryptococcus neoformans after 72 hrs by standard microbroth dilution technique; format: functional
Aspergillus fumigatus = experiment: Antimicrobial activity against Aspergillus fumigatus after 72 hrs by standard microbroth dilution technique; format: functional
Candida parapsilosis = experiment: Antimicrobial activity against Candida parapsilosis ATCC 22019 after 48 hrs by standard microbroth dilution technique; format: functional; conditions: Lodderomyces parapsilosis, ATCC 22019, 48 h
Escherichia coli = experiment: Antimicrobial activity against Escherichia coli ATCC 9637 after 24 hrs by standard microbroth dilution technique; format: functional, organism-based
Pseudomonas aeruginosa = experiment: Antimicrobial activity against Pseudomonas aeruginosa ATCC BAA-427 after 24 hrs by standard microbroth dilution technique; format: functional, organism-based
Staphylococcus aureus = experiment: Antimicrobial activity against Staphylococcus aureus ATCC 25923 after 24 hrs by standard microbroth dilution technique; format: functional, organism-based
Klebsiella pneumoniae = experiment: Antimicrobial activity against Klebsiella pneumoniae ATCC 27736 after 24 hrs by standard microbroth dilution technique; format: functional, organism-based
Sporothrix schenckii = experiment: Antimicrobial activity against Sporothrix schenckii after 72 hrs by standard microbroth dilution technique; format: functional
[3] = tested on: Trichophyton mentagrophytes; experiment: Antimicrobial activity against Trichophyton mentagrophytes after 96 hrs by standard microbroth dilution technique; format: functional

| SMILES | MIC [1] [µg/mL] | MIC [2] [µg/mL] | MIC (Candida albicans) [µg/mL] | MIC (Cryptococcus neoformans) [µg/mL] | MIC (Aspergillus fumigatus) [µg/mL] | MIC (Candida parapsilosis) [µg/mL] | Activity (Escherichia coli) | Activity (Pseudomonas aeruginosa) | Activity (Staphylococcus aureus) | Activity (Klebsiella pneumoniae) | MIC (Sporothrix schenckii) [µg/mL] | MIC [3] [µg/mL] |
| --- | --- | --- | --- | --- | --- | --- | --- | --- | --- | --- | --- | --- |
| COc1ccc(/C=C2\CC/C(=C\c3ccc(OC)c(OC)c3)C2=O)cc1OC | > 12.5 | > 12.5 | > 50 | > 50 | > 50 | > 50 | inactive | inactive | inactive | inactive |  |  |
| O=C1/C(=C/c2ccccc2)CCC/C1=C\c1ccccc1 [2,6-DIBENZYLIDENECYCLOHEXANONE] | > 12.5 | 6.25 (≈ 22.8 µM) | > 50 | > 50 | > 50 | > 50 | inactive | inactive | inactive | inactive |  |  |
| O=C1/C(=C/c2ccc(Cl)cc2)CCC/C1=C\c1ccc(Cl)cc1 | > 12.5 | > 12.5 | > 50 | > 50 | > 50 | > 50 | inactive | inactive | inactive | inactive |  |  |
| O=C1CCCCC1C(O)c1ccc([N+](=O)[O-])cc1 (stereo not given) | > 12.5 | 12.5 (≈ 50.1 µM) | > 50 | > 50 | > 50 | > 50 | inactive | inactive | inactive | inactive |  |  |
| OC1/C(=C/c2ccc(Br)cc2)CCC/C1=C\c1ccc(Br)cc1 (stereo not given) | > 12.5 | 12.5 (≈ 28.8 µM) | > 50 | > 50 | > 50 | > 50 | inactive | inactive | inactive | inactive |  |  |
| CC[C@@H](CO)NCCN[C@@H](CC)CO [ETHAMBUTOL] |  | 3.25 (≈ 15.9 µM) |  |  |  |  |  |  |  |  |  |  |
| O=C1CCCCC1C(O)c1ccc(Br)cc1 (stereo not given) | > 12.5 | 12.5 (≈ 44.1 µM) | > 50 | > 50 | > 50 | > 50 | inactive | inactive | inactive | inactive |  |  |
| COc1ccc(/C=C2\CCC/C(=C\c3ccc(OC)c(OC)c3)C2=O)cc1OC | > 12.5 | > 12.5 | > 50 | > 50 | > 50 | > 50 | inactive | inactive | inactive | inactive |  |  |
| O=[N+]([O-])c1ccc(/C=C2\CCC/C(=C\c3ccc([N+](=O)[O-])cc3)C2O)cc1 | > 12.5 | > 12.5 | > 50 | > 50 | > 50 | > 50 | inactive | inactive | inactive | inactive |  |  |
| O=C1/C(=C/c2ccc(Cl)cc2)CCCC/C1=C\c1ccc(Cl)cc1 | > 12.5 | > 12.5 | > 50 | > 50 | > 50 | > 50 | inactive | inactive | inactive | inactive |  |  |
| O=C1/C(=C/c2ccc(F)cc2)CCC/C1=C\c1ccc(F)cc1 | 12.5 (≈ 40.3 µM) | > 12.5 | > 50 | > 50 | > 50 | > 50 | inactive | inactive | inactive | inactive |  |  |
| O=C1CCCCC1C(O)c1cccc([N+](=O)[O-])c1 (stereo not given) | > 12.5 | 12.5 (≈ 50.1 µM) | > 50 | > 50 | > 50 | > 50 | inactive | inactive | inactive | inactive |  |  |
| O=C1/C(=C/c2ccc(Br)cc2)CCC/C1=C\c1ccc(Br)cc1 | 1.56 (≈ 3.61 µM) | 12.5 (≈ 28.9 µM) |  |  |  |  | inactive | inactive | inactive | inactive | 25 (≈ 57.8 µM) | 12.5 (≈ 28.9 µM) |
| O=C1/C(=C/c2ccc(OCc3ccccc3)cc2)CCC/C1=C\c1ccc(OCc2ccccc2)cc1 | > 12.5 | > 12.5 | > 50 | > 50 | > 50 | > 50 | inactive | inactive | inactive | inactive |  |  |
| O=C1CCCCC1C(O)c1ccccc1[N+](=O)[O-] (stereo not given) | > 12.5 | > 12.5 | > 50 | > 50 | > 50 | > 50 | inactive | inactive | inactive | inactive |  |  |
| O=C1/C(=C/c2ccc(Br)cc2)CCCC/C1=C\c1ccc(Br)cc1 | > 12.5 | > 12.5 | > 50 | > 50 | > 50 | > 50 | inactive | inactive | inactive | inactive |  |  |
| COc1ccc(/C=C2\CCCC/C(=C\c3ccc(OC)cc3)C2=O)cc1 | 6.25 (≈ 17.9 µM) | > 12.5 | > 50 | > 50 | > 50 | > 50 | inactive | inactive | inactive | inactive |  |  |
| NNC(=O)c1ccncc1 [ISONIAZID] |  | 0.75 (≈ 5.47 µM) |  |  |  |  |  |  |  |  |  |  |
| O=C1/C(=C/c2ccc3ccccc3c2)CCC/C1=C\c1ccc2ccccc2c1 | > 12.5 | > 12.5 | > 50 | > 50 | > 50 | > 50 | inactive | inactive | inactive | inactive |  |  |
| O=C1/C(=C/c2ccco2)CCC/C1=C\c1ccco1 | > 12.5 | > 12.5 | > 50 | > 50 | > 50 | > 50 | inactive | inactive | inactive | inactive |  |  |
| COc1cc(/C=C2\CCC/C(=C\c3cc(OC)c(OC)c(OC)c3)C2=O)cc(OC)c1OC | > 12.5 | > 12.5 | > 50 | > 50 | > 50 | > 50 | inactive | inactive | inactive | inactive |  |  |
| COc1ccc(/C=C2\CCCC/C(=C\c3ccc(OC)c(OC)c3)C2=O)cc1OC | > 12.5 | > 12.5 | > 50 | > 50 | > 50 | > 50 | inactive | inactive | inactive | inactive |  |  |
| O=C1/C(=C/c2ccc([N+](=O)[O-])cc2)CCC/C1=C\c1ccc([N+](=O)[O-])cc1 | 3.12 (≈ 8.56 µM) | 12.5 (≈ 34.3 µM) | > 50 | > 50 | > 50 | > 50 | inactive | inactive | inactive | inactive |  |  |
